In brackets after ≈: the same amount, converted by molar mass.
What was measured:
Format in all cases: functional
[1] = tested on: Escherichia coli; assay: Antimicrobial activity against Escherichia coli ATCC 25922
Summary of the method: (§1)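 Bacteria were subcultured on blood agar for 24 h at 37 °C, then tested by broth microdilution in cation-adjusted Mueller-Hinton broth. Compounds were in DMSO and given as twofold serial dilutions from 1024 down to 1, with a final inoculum of 10^5 CFU/mL. Plates were incubated 48 h at 35 °C. MIC was the lowest concentration preventing visible growth. Growth control was drug-free inoculated broth.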

[2] = tested on: Staphylococcus aureus; assay: Antimicrobial activity against Staphylococcus aureus ATCC 6538; summary of the method: as §1
[3] = tested on: Candida albicans; assay: Antimicrobial activity against Candida albicans ATCC 10231
Summary of the method: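 Yeast was subcultured on Sabouraud dextrose agar for 24 h at 35 °C. It was then tested by NCCLS M27-A broth microdilution in RPMI 1640 buffered with MOPS, pH 7.0. DMSO solutions were diluted twofold from 1024 […]. Final inoculum was 0.5×10^3–2.5×10^3 CFU/mL, read after 48 h at 35 °C. MIC was the lowest concentration visibly inhibiting growth.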

Row | Compound | MIC [1] [µg/mL] | MIC [2] [µg/mL] | MIC [3] [µg/mL]
1 | Cc1cc(C)c(C/C(=N/O)c2cc3ccccc3o2)c(C)c1 | 128 (≈ 436 µM) | 128 (≈ 436 µM) | 128 (≈ 436 µM)
2 | C[C@@H](O)[C@H]1C(=O)N2C(C(=O)O)=C(S[C@@H]3CN[C@H](C(=O)N(C)C)C3)[C@H](C)[C@H]12 [MEROPENEM] | 0.125 (≈ 0.326 µM) | 1 (≈ 2.61 µM) | 
3 | CCOC(=O)CO/N=C(\Cc1c(C)cc(C)cc1C)c1cc2ccccc2o1 | 256 (≈ 675 µM) | 256 (≈ 675 µM) | 256 (≈ 675 µM)
4 | Cc1cc(C)c(C/C(=N/OCC(=O)NN)c2cc3ccccc3o2)c(C)c1 | 64 (≈ 175 µM) | 256 (≈ 701 µM) | 32 (≈ 87.6 µM)
5 | OC(Cn1cncn1)(Cn1cncn1)c1ccc(F)cc1F [FLUCONAZOLE] |  |  | 0.25 (≈ 0.816 µM)
6 | Cc1cc(C)c(CC(O)c2cc3ccccc3o2)c(C)c1 (stereo unspecified) | 128 (≈ 457 µM) | 128 (≈ 457 µM) | 64 (≈ 228 µM)
7 | Cc1cc(C)c(C/C(=N\OC(=O)Cc2ccccc2)c2cc3ccccc3o2)c(C)c1 | 128 (≈ 311 µM) | 256 (≈ 622 µM) | 128 (≈ 311 µM)
8 | Cc1cc(C)c(CC(=O)CSC#N)c(C)c1 | 256 (≈ 1100 µM) | 256 (≈ 1100 µM) | 32 (≈ 137 µM)
9 | Cc1cc(C)c(CC(O)CCl)c(C)c1 (stereo unspecified) | 64 (≈ 301 µM) | 128 (≈ 602 µM) | 32 (≈ 150 µM)
10 | CO/N=C(\Cc1c(C)cc(C)cc1C)c1cc2ccccc2o1 | 128 (≈ 416 µM) | 256 (≈ 833 µM) | 64 (≈ 208 µM)
11 | Cc1cc(C)c(CC(=O)CCl)c(C)c1 | 64 (≈ 304 µM) | 16 (≈ 75.9 µM) | 16 (≈ 75.9 µM)
12 | Cc1cc(C)c(C/C(=N\OC(=O)c2ccccc2)c2cc3ccccc3o2)c(C)c1 | 32 (≈ 80.5 µM) | 4 (≈ 10.1 µM) | 64 (≈ 161 µM)
13 | Cc1cc(C)c(C/C(=N/NC(N)=O)c2cc3ccccc3o2)c(C)c1 | 64 (≈ 191 µM) | 128 (≈ 382 µM) | 64 (≈ 191 µM)

Source: ChEMBL document CHEMBL1149769, “Synthesis and antimicrobial activity of some novel derivatives of benzofuran: part 2. The synthesis and antimicrobial activity of some novel 1-(1-benzofuran-2-yl)-2-mesitylethanone derivatives” (2008)
